Laboratory results as given in the RNAGym collection of RNA variant scans (doi:10.1126/science.aae0568).
This sample holds only a part of the variants without activity.

B1: tRNA (parent)
chain: GUUCCGUUGGCGUAAUGGUAACGCGUCUCCCUCCUAAGGAGAAGACUGCGGGUUCGAGUCCCGUACGGAACG

Variants of: B1
Experiment: yeast fitness relative to wild type (ratio to wild type); higher = fitter; tRNA-Arg(CCU), competitive growth, 37 C, YPD
In short: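 For this measurement, the tRNA-Arg(CCU) gene was varied by chemical synthesis at a 3% per-site mutation rate across 69 sites, and each variant was placed at the native genomic locus in Saccharomyces cerevisiae. The pooled strains went through a 24-hour competition in YPD at 37°C in six parallel replicates, with amplicons from start and end populations read by 100-nucleotide paired-end sequencing. Darwinian fitness relative to wild type followed from the change in each genotype's frequency. Genotypes needed ≥ 100 starting reads, and estimates < 0.5 were set to 0.5.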

| Variant | yeast fitness |
| --- | --- |
| C24G C29A G44C C61U | 0.787 |
| C24G C31G G68A A70U | ≤ 0.5 |
| C24A U28C A57U | ≤ 0.5 |
| C24G C31G C33U C46G U54G G67U | 0.645 |
| C24A C55G | 0.545 |
| C24G U26A C29G U32A | 0.516 |
| C24G C27U U53A | ≤ 0.5 |
| C24G A37C G67A | ≤ 0.5 |
| C24A U32G A36U A57C | ≤ 0.5 |
| C24G C27U C29G C34G A36G A43U | ≤ 0.5 |
| C24G A40U U47A | ≤ 0.5 |
| C24G G25C C27A A40C G51A | ≤ 0.5 |
| C24A G52C A57C | 0.561 |
| C24G C29G C49G | ≤ 0.5 |
| C24G C46U C49G G51C C66G | 0.639 |
| C24G C33U C60G | 0.519 |
| C24G G48A A57G | ≤ 0.5 |
| C24A G58A | 0.859 |
| C24G C30G U59G | 0.64 |
| C24A G63A U64A | ≤ 0.5 |
| C24G C60A U64A | 0.607 |

| Variant | yeast fitness |
| --- | --- |
| C24G C27U G51C U64A | ≤ 0.5 |
| C24A G58C C62U | ≤ 0.5 |
| C24G A37G A42C A70U | ≤ 0.5 |
| C24G A36U U54A | ≤ 0.5 |
| C24G A40C G56U | ≤ 0.5 |
| C24G C33G G63A | ≤ 0.5 |
| C24G C29G G67A | 0.57 |
| C24A G25A U47C G52C | ≤ 0.5 |
| C24G C33G A36C A37C A42C A45G A65U | ≤ 0.5 |
| C24G C34U A36C | ≤ 0.5 |
| C24A G48C G67C | ≤ 0.5 |
| C24G C27G | 0.593 |
| C24G A36G A45G C61A A70G | ≤ 0.5 |
| C24A C34U A40C G68C | ≤ 0.5 |
| C24G C27U C33U G48A G50C G68A | ≤ 0.5 |
| C24G A43C | 0.543 |
| C24G A43U | 0.703 |
| C24G C34G G52A | 0.602 |
| C24G C31U G41C C46G G63C | ≤ 0.5 |
| C24G C30A A69C | 0.547 |
| C24G C29G G39C | 0.513 |

| Variant | yeast fitness |
| --- | --- |
| C24G C34A U35A C46U G48A C60G C66U | 0.558 |
| C24G C27G A36U G38C C60G C66A | ≤ 0.5 |
| C24A G39C A42G | ≤ 0.5 |
| C24G A36G A65U | 0.554 |
| C24G G25A A36C G67U | ≤ 0.5 |
| C24G G41A G51A G56C | 0.556 |
| C24G A57U G67C | 0.612 |
| C24G C60A G67A | 0.693 |
| C24G C31U G50C | 0.56 |
| C24G G25A C66U | 0.561 |
| C24G C33U U59C | ≤ 0.5 |
| C24A U53C | 0.598 |
| C24G G58A | 0.675 |
| C24G G58C | 0.573 |
| C24G G38A | 0.519 |
| C24G G50C G68C | 0.629 |
| C24G G25A C61G G67C G68A | 0.676 |
| C24G C34U U35A A42C C66A | ≤ 0.5 |
| C24A C55G C60A | ≤ 0.5 |
| C24A C55G C60G | 0.528 |
| C24G A43G U47A U53A G68C | ≤ 0.5 |

| Variant | yeast fitness |
| --- | --- |
| C24G C33U A43G U47A C60A | ≤ 0.5 |
| C24G A40G G50C C66U | ≤ 0.5 |
| C24G A36G A40C | ≤ 0.5 |
| C24A G39C A70C | 0.601 |
| C24G A65U G68A | ≤ 0.5 |
| C24G G56C U59A C60G C62G A70C | 0.617 |
| C24A C62G | 0.706 |
| C24A C62U | 0.724 |
| C24G A37C | 0.563 |
| C24G A37G | 0.612 |
| C24G C61G C62U C66U | ≤ 0.5 |
| C24G A36G G39C C55U C66U | ≤ 0.5 |
| C24G C27U A43U G52C | ≤ 0.5 |
| C24A C62G A70U | 0.562 |
| C24G C31U C60G | ≤ 0.5 |
| C24G C29G U32A G52C | ≤ 0.5 |
| C24G A43C C62U A65G | ≤ 0.5 |
| C24G U26C A37G U54G C61G | 0.51 |
| C24G A37G G52C U64C | 0.602 |
| C24G C30U C34A C60U | ≤ 0.5 |
